Reference: ChEMBL document CHEMBL1156317, “Design and synthesis of conformationally constrained N,N-disubstituted 1,4-diazepanes as potent orexin receptor antagonists” (Bioorg Med Chem Lett, 2010)
One block for each compound: values may come before it.

What was measured:
[1] = molecular target: T1, Orexin/Hypocretin receptor type 1 (Homo sapiens, UniProt O43613); experiment: Binding affinity to OX1 receptor by radioligand displacement assay
T1 sequence (O43613 whole entry): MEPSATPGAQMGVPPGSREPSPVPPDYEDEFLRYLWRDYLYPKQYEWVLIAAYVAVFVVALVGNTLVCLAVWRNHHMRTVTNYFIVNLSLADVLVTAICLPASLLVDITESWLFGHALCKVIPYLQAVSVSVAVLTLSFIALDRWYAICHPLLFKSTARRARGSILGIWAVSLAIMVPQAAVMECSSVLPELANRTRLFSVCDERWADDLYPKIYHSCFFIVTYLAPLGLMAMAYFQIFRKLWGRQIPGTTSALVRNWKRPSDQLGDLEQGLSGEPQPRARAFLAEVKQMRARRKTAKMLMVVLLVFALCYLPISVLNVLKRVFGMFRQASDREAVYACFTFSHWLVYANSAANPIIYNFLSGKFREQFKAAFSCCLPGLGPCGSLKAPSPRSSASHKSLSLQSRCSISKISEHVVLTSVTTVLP
Outline: (§1)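 Displacement of a high-affinity radioligand bound to human orexin receptors. Values expressed as Ki.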

[2] = molecular target: T2, Orexin receptor type 2 (Homo sapiens, UniProt O43614); experiment: Binding affinity to OX2 receptor by radioligand displacement assay; outline: as §1
T2 sequence (O43614 whole entry): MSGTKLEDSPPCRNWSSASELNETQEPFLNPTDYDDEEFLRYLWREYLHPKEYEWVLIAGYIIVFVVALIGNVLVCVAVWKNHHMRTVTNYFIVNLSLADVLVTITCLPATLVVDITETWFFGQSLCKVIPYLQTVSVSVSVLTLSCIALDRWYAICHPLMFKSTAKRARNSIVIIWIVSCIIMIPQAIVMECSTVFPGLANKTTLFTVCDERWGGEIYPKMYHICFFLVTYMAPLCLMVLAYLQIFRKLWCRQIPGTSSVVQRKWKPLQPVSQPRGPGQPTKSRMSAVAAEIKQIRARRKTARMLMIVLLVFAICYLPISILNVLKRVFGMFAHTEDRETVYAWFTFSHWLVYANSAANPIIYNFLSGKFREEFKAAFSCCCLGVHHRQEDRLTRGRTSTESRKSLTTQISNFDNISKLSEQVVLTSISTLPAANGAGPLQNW

[3] = molecular target: T1, Orexin/Hypocretin receptor type 1; experiment: Antagonist activity at OX1 receptor assessed as inhibition of calcium flux by FLIPR assay; type: functional
Outline: (§2)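 FLIPR assay on human orexin receptors, with calcium flux as the functional read-out of antagonism. Values expressed as IC50.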

[4] = molecular target: T2, Orexin receptor type 2; experiment: Antagonist activity at OX2 receptor assessed as inhibition of calcium flux by FLIPR assay; type: functional; outline: as §2
[5] = Drug level in Sprague-Dawley rat plasma at 2 mg/kg, iv after 30 mins; type: ADME, organism-based; set-up: dose 2 mg/kg, route intravenous
Outline: (§3)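 Rats aged seven to ten weeks, anesthetized with isoflurane (5% in oxygen to induce, 2% by nose cone to maintain), kept at 37 °C. Compound given by tail-vein infusion at 2 mg/kg over 30 min. At the end of infusion, CSF taken from the cisterna magna, then plasma by cardiac puncture, then the brain harvested. All samples frozen on dry ice and analysed for compound levels.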

[6] = Drug level in Sprague-Dawley rat brain at 2 mg/kg, iv after 30 mins; type: ADME, organism-based; set-up: dose 2 mg/kg, route intravenous; settings: read-out: Drug uptake; outline: as §3
[7] = Drug level in Sprague-Dawley rat CSF at 2 mg/kg, iv after 30 mins; type: ADME, organism-based; set-up: dose 2 mg/kg, route intravenous; settings: cerebrospinal fluid, read-out: Drug uptake; outline: as §3
[8] = Ratio of drug level in brain to plasma in Sprague-Dawley rat at 2 mg/kg, iv after 30 mins; type: ADME, organism-based; set-up: dose 2 mg/kg, route intravenous
Outline: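 Male/female unspecified Sprague–Dawley rats, 7–10 weeks old, under isoflurane anaesthesia (5% induction, 2% maintenance via nose cone) on a 37 °C warming blanket; compound given by tail-vein infusion, 2 mg/kg over 30 min. At end of infusion CSF taken from cisterna magna, plasma by cardiac puncture, brain harvested; samples frozen on dry ice and compound levels measured to give brain/plasma ratio.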

[9] = Protein binding in human; type: ADME, organism-based; settings: in vivo, read-out: PB (converted)
[10] = Protein binding in rat; type: ADME, organism-based; settings: in vivo, read-out: PB (converted)
[11] = Lipophilicity, log P of the compound; type: physicochemical; settings: octanol/water
[12] = Oral bioavailability in rat at 10 mg/kg; type: ADME, organism-based; settings: in vivo
Outline: (§4)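 Rats dosed orally at 10 mpk in VitE-TPGS and intravenously at 2 mpk in DMSO.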

[13] = Oral bioavailability in dog; type: ADME, organism-based, Canis lupus familiaris; settings: in vivo
[14] = Clearance in rat at 10 mg/kg, po and 2 mg/kg, iv; type: ADME, organism-based; settings: in vivo; outline: as §4
[15] = Clearance in dog; type: ADME, organism-based, Canis lupus familiaris; settings: in vivo
[16] = Half life in rat at 10 mg/kg, po and 2 mg/kg, iv; type: ADME, organism-based; settings: in vivo; outline: as §4
[17] = Half life in dog; type: ADME, organism-based, Canis lupus familiaris; settings: in vivo
[18] = AUC (0 to 24 hrs) in rat at 10 mg/kg, po and 2 mg/kg, iv; type: ADME, organism-based; settings: plasma; outline: as §4
[19] = AUC (0 to 24 hrs) in dog; type: ADME, organism-based, Canis lupus familiaris; set-up: time < 24 hr; settings: plasma
[20] = Cmax in rat at 10 mg/kg, po and 2 mg/kg, iv; type: ADME, organism-based; settings: in vivo; outline: as §4
[21] = Cmax in dog; type: ADME, organism-based, Canis lupus familiaris; settings: in vivo
[22] = Apparent permeability across pig LLC-PK1 cells; type: ADME, cell-based, Sus scrofa
[23] = test system: LLC-PK1; experiment: Ratio of permeability from basolateral to apical side over apical to basolateral side in pig LLC-PK1 cells expressing MDR1

Structure (SMILES): Cc1ccc(-n2nccn2)c(C(=O)N2CCCN(c3ncc4cc(F)ccc4n3)CC2)c1
- Ki [1]: 1 nM
- Ki [2]: 0.2 nM
- IC50 [3]: 36 nM
- IC50 [4]: 27 nM

Structure (SMILES): Cc1ccc(-n2nccn2)c(C(=O)N2CCC3CC2CN3c2ncc3cc(F)ccc3n2)c1 (racemic)
- Ki [1]: 870 nM
- Ki [2]: 260 nM
- IC50 [3]: > 5700 nM
- IC50 [4]: > 10000 nM

Structure (SMILES): Cc1ccc(-n2nccn2)c(C(=O)N2CC3CC2CCN3c2ncc3cc(F)ccc3n2)c1 (racemic)
- Ki [1]: 1700 nM
- Ki [2]: 3500 nM
- IC50 [3]: 3900 nM
- IC50 [4]: 3700 nM

Structure (SMILES): Cc1ccc(-n2nccn2)c(C(=O)N2CC3CC(C2)N(c2ncc4ccccc4n2)C3)c1 (single isomer, unassigned; enantiomer A)
- Ki [1]: 110 nM
- Ki [2]: 155 nM
- IC50 [3]: 2500 nM
- IC50 [4]: 6200 nM

Structure (SMILES): Cc1ccc(-n2nccn2)c(C(=O)N2CC3CC(C2)N(c2ncc4ccccc4n2)C3)c1 (single isomer, unassigned; enantiomer B)
- Ki [1]: 0.7 nM
- Ki [2]: 0.9 nM
- IC50 [3]: 24 nM
- IC50 [4]: 44 nM
- concentration at 0.5 h [5]: 835 nM
- concentration at 0.5 h [6]: 690 nM
- concentration at 0.5 h [7]: 60 nM
- Kp at 0.5 h [8]: 0.8
- fraction unbound [9]: 0.064
- fraction unbound [10]: 0.073
- logP [11]: 2.6
- bioavailability [12]: 2%
- bioavailability [13]: 8%
- clearance [14]: 45 mL/min/kg
- clearance [15]: 24 mL/min/kg
- half-life [16]: 42 min
- half-life [17]: 54 min
- AUC(0-t) [18]: 0.23 µM·h
- AUC(0-t) at 24 h [19]: 0.49 µM·h
- Cmax [20]: 150 nM
- Cmax [21]: 510 nM
- Papp [22]: 37 ×10⁻⁶ cm/s
- Ratio [23]: 0.9

Continued, values first:

- Ki [1]: 12 nM
- Ki [2]: 11 nM
- IC50 [3]: 77 nM
- IC50 [4]: 110 nM
Structure (SMILES): Cc1ccc(-n2nccn2)c(C(=O)N2CC3CC2CN(c2ncc4ccccc4n2)C3)c1 (stereo unspecified)

- IC50 [3]: 29 nM
- IC50 [4]: 27 nM
- concentration at 0.5 h [5]: 664 nM
- concentration at 0.5 h [6]: 462 nM
- concentration at 0.5 h [7]: 19 nM
- Kp at 0.5 h [8]: 0.7
- fraction unbound [9]: 0.024
- fraction unbound [10]: 0.029
- logP [11]: 2.91
- bioavailability [12]: 2%
- bioavailability [13]: 16%
- clearance [14]: 53 mL/min/kg
- clearance [15]: 12 mL/min/kg
- half-life [16]: 18 min
- half-life [17]: 78 min
- AUC(0-t) [18]: 0.19 µM·h
- AUC(0-t) at 24 h [19]: 0.44 µM·h
- Cmax [20]: 300 nM
- Cmax [21]: 230 nM
Structure (SMILES): Cc1ccc(-n2nccn2)c(C(=O)N2CCCN(c3ncc4ccccc4n3)CC2)c1

- Ki [1]: 2.3 nM
- Ki [2]: 3.6 nM
- IC50 [3]: 42 nM
- IC50 [4]: 65 nM
Structure (SMILES): Cc1ccc(-n2nccn2)c(C(=O)N2CC3CC(C2)N(c2ncc4ccccc4n2)C3)c1 (racemic)
